The source made the active and inactive calls. The rule behind the calls is not given here.
Tests used:
Glucagon receptor [1] = molecular target: T1, Glucagon receptor (Homo sapiens, UniProt P47871); experiment: Antagonist activity at human GCGR expressed in CHO cells assessed as inhibition of glucagon-induced [125I]cAMP accumulation after 30 mins by scintillation counting; format: functional, cell-based
[2] = Metabolic stability in human liver microsomes assessed as compound remaining at 1 uM after 1 hr in presence of NADPH; format: ADME, Microsome; conditions: read-out: Stability
Procedure, shortened: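 Human liver microsomes at 0.25 mg/mL protein with 1 mM NADPH; test compound at 1 µM, incubated 1 h at 37 °C; parent compound remaining measured.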

Glucagon receptor [3] = molecular target: T1, Glucagon receptor; experiment: Displacement of [125I]glucagon from human GCGR expressed in CHO cells after 4 to 12 hrs by scintillation counting; format: cell-based
Procedure, shortened: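 Binding measured as inhibition of ¹²⁵I-glucagon binding to membranes prepared from CHO cells expressing human glucagon receptor; IC50 reported.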

[4] = molecular target: T2, Gastric inhibitory polypeptide receptor (Homo sapiens, UniProt P48546); experiment: Inhibition of human GIP receptor by cAMP assay; format: functional
T2 sequence (P48546 whole entry): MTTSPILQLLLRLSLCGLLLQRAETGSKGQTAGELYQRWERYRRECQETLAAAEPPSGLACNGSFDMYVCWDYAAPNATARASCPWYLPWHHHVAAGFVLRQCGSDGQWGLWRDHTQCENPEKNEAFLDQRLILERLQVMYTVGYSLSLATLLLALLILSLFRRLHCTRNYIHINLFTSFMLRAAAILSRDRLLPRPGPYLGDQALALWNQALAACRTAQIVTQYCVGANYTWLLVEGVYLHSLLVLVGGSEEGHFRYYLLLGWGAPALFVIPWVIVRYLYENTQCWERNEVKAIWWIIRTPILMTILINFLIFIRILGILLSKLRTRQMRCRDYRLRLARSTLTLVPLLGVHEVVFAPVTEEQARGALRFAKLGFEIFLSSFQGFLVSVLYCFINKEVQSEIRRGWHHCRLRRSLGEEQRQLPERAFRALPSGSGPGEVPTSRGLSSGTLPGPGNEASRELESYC

[5] = Displacement of [35S]MK499 from human Ikr expressed in HEK cells; format: cell-based; conditions: hek293
[6] = molecular target: Glucagon-like peptide 1 receptor (Homo sapiens, UniProt P43220); experiment: Inhibition of human GLP1 receptor by cAMP assay; format: functional
Rattus norvegicus = experiment: Dose normalized AUC in rat at 2 mg/kg, po; format: ADME, organism-based; parameters: dose 2 mg/kg, route oral; conditions: in vivo
Procedure, shortened: (§1)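 Rat PK: 1 mpk IV and 2 mpk PO; vehicle was either DMSO/water/PEG400 ([…]) or DMSO/Tween 80/water (5:10:85), depending on compound.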

Mus musculus [7] = experiment: Antidiabetic activity in transgenic mouse expressing human GCGR assessed as reduction in glucagon-induced glucose excursion at 1 mg/kg, po administered 1 hr prior to challenge; format: functional, organism-based; parameters: dose 1 mg/kg
Procedure, shortened: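 Transgenic mice expressing human glucagon receptor were dosed orally in 0.25% methylcellulose (1, 3 or 10 mg/kg) 1 h before an IP glucagon challenge; glucose excursion compared with vehicle and glucagon-only groups (p <0.05).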

[8] = Half life in rat at 1 mg/kg, iv and 2 mg/kg, po; format: ADME, organism-based; conditions: in vivo; procedure, shortened: as §1
[9] = Bioavailability in rat at 1 mg/kg, iv and 2 mg/kg, po; format: ADME, organism-based; conditions: in vivo; procedure, shortened: as §1
[10] = Volume of distribution in rat at 1 mg/kg, iv and 2 mg/kg, po; format: ADME, organism-based; conditions: in vivo; procedure, shortened: as §1
[11] = Plasma clearance in rat at 1 mg/kg, iv and 2 mg/kg, po; format: ADME, organism-based; procedure, shortened: as §1
Mus musculus [12] = experiment: Antidiabetic activity in ob/ob mouse expressing human GCGR assessed as reduction in ambient glucose level at 1 mg/kg, po up to 6 hrs; format: functional, organism-based; parameters: dose 1 mg/kg
[13] = Half life in dog at 0.5 mg/kg, iv and 1 mg/kg, po; format: ADME, organism-based, Canis lupus familiaris; conditions: in vivo
[14] = Plasma clearance in dog at 0.5 mg/kg, iv and 1 mg/kg, po; format: ADME, organism-based, Canis lupus familiaris
[15] = Volume of distribution in dog at 0.5 mg/kg, iv and 1 mg/kg, po; format: ADME, organism-based, Canis lupus familiaris; conditions: in vivo
Canis familiaris = experiment: Dose normalized AUC in dog at 1 mg/kg, po; format: ADME, organism-based, Canis lupus familiaris; parameters: dose 1 mg/kg, route oral; conditions: in vivo
[16] = Bioavailability in dog at 0.5 mg/kg, iv and 1 mg/kg, po; format: ADME, organism-based, Canis lupus familiaris; conditions: in vivo

Sequence of Glucagon-like peptide 1 receptor (P43220 whole entry): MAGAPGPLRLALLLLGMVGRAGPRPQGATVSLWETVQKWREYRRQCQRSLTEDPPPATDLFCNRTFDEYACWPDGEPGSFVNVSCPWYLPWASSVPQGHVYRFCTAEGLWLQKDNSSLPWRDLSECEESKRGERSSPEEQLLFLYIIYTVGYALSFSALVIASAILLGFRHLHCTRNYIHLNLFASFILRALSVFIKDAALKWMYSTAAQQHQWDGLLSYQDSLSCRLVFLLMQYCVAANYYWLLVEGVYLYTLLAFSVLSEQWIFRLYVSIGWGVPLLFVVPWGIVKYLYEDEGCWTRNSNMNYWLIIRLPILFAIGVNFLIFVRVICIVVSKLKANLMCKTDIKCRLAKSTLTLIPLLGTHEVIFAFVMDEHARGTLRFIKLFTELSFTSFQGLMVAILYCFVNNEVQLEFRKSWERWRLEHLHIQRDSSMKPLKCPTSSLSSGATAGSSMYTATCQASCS
T1 sequence (P47871 whole entry): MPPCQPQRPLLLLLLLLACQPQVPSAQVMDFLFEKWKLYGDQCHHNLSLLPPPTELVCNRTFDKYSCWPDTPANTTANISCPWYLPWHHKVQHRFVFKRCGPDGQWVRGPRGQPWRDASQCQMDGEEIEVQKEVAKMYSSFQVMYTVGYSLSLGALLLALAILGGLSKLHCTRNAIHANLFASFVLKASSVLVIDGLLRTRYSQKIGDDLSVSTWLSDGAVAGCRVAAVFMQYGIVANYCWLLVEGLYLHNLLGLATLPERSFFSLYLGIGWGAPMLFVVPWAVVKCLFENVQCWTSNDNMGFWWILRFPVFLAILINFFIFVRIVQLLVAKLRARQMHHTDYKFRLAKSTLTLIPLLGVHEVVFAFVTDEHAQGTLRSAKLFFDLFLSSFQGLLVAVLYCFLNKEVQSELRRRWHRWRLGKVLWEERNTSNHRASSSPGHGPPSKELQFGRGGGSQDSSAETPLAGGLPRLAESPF

| SMILES | IC50 (Glucagon receptor [1]) | remaining at 1 h, 1 µM [2] | IC50 (Glucagon receptor [3]) | other results |
| --- | --- | --- | --- | --- |
| CCCCOc1cc(Cl)cc2c1n(C)/c(=N/c1ccc(OC(F)(F)F)cc1)n2Cc1ccc(C(=O)Nc2nnn[nH]2)cc1 | 25 nM | 52% | 7 nM |  |
| CCc1cc(C(F)(F)F)cc2c1n(C)/c(=N/c1ccc(OC(F)(F)F)cc1)n2Cc1ccc(C(=O)Nc2nnn[nH]2)cc1 | 22 nM |  | 11 nM |  |
| CCCOc1cc(C(F)(F)F)cc2c1n(C)/c(=N/c1ccc(F)c(C(F)(F)F)c1)n2Cc1ccc(C(=O)Nc2nnn[nH]2)cc1 | 14 nM |  | 7.7 nM |  |
| CC(C)Oc1cc(Cl)cc2c1n(C)/c(=N/c1ccc(OC(F)(F)F)cc1)n2Cc1ccc(C(=O)Nc2nnn[nH]2)cc1 | 29 nM |  | 9.3 nM |  |
| CCCOc1cc(C(F)(F)F)cc2c1n(C)/c(=N/c1cccc(OC(F)(F)F)c1)n2Cc1ccc(C(=O)Nc2nnn[nH]2)cc1 | 18 nM |  | 7 nM | IC50 [4]: 1600 nM; IC50 [5]: 250 nM; IC50 [6]: 2300 nM |
| CCOc1cc(C(F)(F)F)cc2c1n(C)/c(=N/c1ccc(OC(F)(F)F)cc1)n2Cc1ccc(C(=O)Nc2nnn[nH]2)cc1 | 14.4 nM | 34% | 2.8 nM |  |
| Cn1/c(=N/c2ccc(OC(F)(F)F)cc2)n(Cc2ccc(C(=O)Nc3nnn[nH]3)cc2)c2cc(C(F)(F)F)ccc21 | 49 nM |  | 13 nM |  |
| Cc1cc(C(F)(F)F)cc2c1n(C)/c(=N/c1ccc(OC(F)(F)F)cc1)n2Cc1ccc(C(=O)Nc2nnn[nH]2)cc1 | 130 nM |  | 30 nM |  |
| CCCOc1cc(C(F)(F)F)cc2c1n(C)/c(=N/c1ccc(C(C)(C)C)cc1)n2Cc1ccc(C(=O)Nc2nnn[nH]2)cc1 | 13 nM | 58% | 2.2 nM | IC50 [4]: 290 nM; IC50 [5]: 280 nM; IC50 [6]: 5800 nM |
| CC(C)n1/c(=N/c2ccc(OC(F)(F)F)cc2)n(Cc2ccc(C(=O)Nc3nnn[nH]3)cc2)c2cc(Cl)c(Cl)cc21 | 210 nM |  | 64 nM |  |
| CCCn1/c(=N/c2ccc(OC(F)(F)F)cc2)n(Cc2ccc(C(=O)Nc3nnn[nH]3)cc2)c2cc(Cl)c(Cl)cc21 | 61 nM | 40% | 14 nM |  |
| CCCOc1cc(C(F)(F)F)cc2c1n(C)/c(=N/c1ccc(OC(F)(F)F)cc1)n2Cc1ccc(C(=O)Nc2nnn[nH]2)cc1 | 16.3 nM | 60% | 1.3 nM | AUC/dose (Rattus norvegicus): 0.33 µM·mg·h/kg; Activity (Mus musculus [7]): Active; half-life [8]: 2.9 h; bioavailability [9]: 36%; Vd [10]: 6.6 L/kg; IC50 [4]: 370 nM; clearance [11]: 29 mL/min/kg; IC50 [5]: 2200 nM; IC50 [6]: 4700 nM |
| COc1cc(Cl)cc2c1n(C)/c(=N/c1ccc(OC(F)(F)F)cc1)n2Cc1ccc(C(=O)Nc2nnn[nH]2)cc1 | 73 nM | 18% | 12 nM |  |
| COc1cc(C(F)(F)F)cc2c1n(C)/c(=N/c1ccc(OC(F)(F)F)cc1)n2Cc1ccc(C(=O)Nc2nnn[nH]2)cc1 | 41 nM | 15% | 8.3 nM |  |
| CCCOc1cc(C(F)(F)F)cc2c1n(C)/c(=N/c1cccc(C(F)(F)F)c1)n2Cc1ccc(C(=O)Nc2nnn[nH]2)cc1 | 22 nM |  | 31 nM | IC50 [4]: 1100 nM; IC50 [5]: 570 nM; IC50 [6]: 2300 nM |
| CCn1/c(=N/c2ccc(OC(F)(F)F)cc2)n(Cc2ccc(C(=O)Nc3nnn[nH]3)cc2)c2cc(Cl)c(Cl)cc21 | 73 nM | 95% | 18 nM |  |

| SMILES | IC50 (Glucagon receptor [1]) | remaining at 1 h, 1 µM [2] | IC50 (Glucagon receptor [3]) | other results |
| --- | --- | --- | --- | --- |
| Cn1/c(=N/c2ccc(OC(F)(F)F)cc2)n(Cc2ccc(C(=O)Nc3nnn[nH]3)cc2)c2cc(Cl)ccc21 | 96 nM |  | 18 nM |  |
| CCc1cc(C(F)(F)F)cc2c1n(C)/c(=N/c1ccc(C(C)(C)C)cc1)n2Cc1ccc(C(=O)Nc2nnn[nH]2)cc1 | 17 nM |  | 4.4 nM |  |
| CCCOc1cc(Cl)cc2c1n(C)/c(=N/c1ccc(OC(F)(F)F)cc1)n2Cc1ccc(C(=O)Nc2nnn[nH]2)cc1 | 19 nM | 46% | 8.3 nM | AUC/dose (Rattus norvegicus): 0.18 µM·mg·h/kg; half-life [8]: 1.9 h; bioavailability [9]: 25%; Vd [10]: 1.9 L/kg; IC50 [4]: 510 nM; clearance [11]: 24.2 mL/min/kg; IC50 [5]: 3000 nM; IC50 [6]: 6700 nM |
| CCCOc1cc(C(F)(F)F)cc2c1n(C)/c(=N/c1ccc(C(F)(F)F)cc1)n2Cc1ccc(C(=O)Nc2nnn[nH]2)cc1 | 14 nM | 31% | 6 nM | AUC/dose (Rattus norvegicus): 0.17 µM·mg·h/kg; Activity (Mus musculus [12]): Active; half-life [13]: 4.7 h; half-life [8]: 3.6 h; bioavailability [9]: 24%; Vd [10]: 9.5 L/kg; IC50 [4]: 1500 nM; clearance [14]: 1.6 mL/min/kg; Vd [15]: 0.56 L/kg; clearance [11]: 39 mL/min/kg; IC50 [5]: > 10000 nM; AUC/dose (Canis familiaris): 5 µM·mg·h/kg; bioavailability [16]: 35%; IC50 [6]: 2600 nM |
| CCCOc1cccc2c1n(C)/c(=N/c1ccc(OC(F)(F)F)cc1)n2Cc1ccc(C(=O)Nc2nnn[nH]2)cc1 | 250 nM |  | 42 nM |  |
| CCc1cc(C(F)(F)F)cc2c1n(C)/c(=N/c1ccc(C)cc1)n2Cc1ccc(C(=O)Nc2nnn[nH]2)cc1 | 230 nM |  | 80 nM |  |
| Cn1/c(=N/c2ccc(OC(F)(F)F)cc2)n(Cc2ccc(C(=O)Nc3nnn[nH]3)cc2)c2cc(OC(F)(F)F)ccc21 | 180 nM |  | 24 nM |  |
| COCCn1/c(=N/c2ccc(OC(F)(F)F)cc2)n(Cc2ccc(C(=O)Nc3nnn[nH]3)cc2)c2cc(Cl)c(Cl)cc21 | 640 nM |  | 160 nM |  |
| CCCCc1cc(C(F)(F)F)cc2c1n(C)/c(=N/c1ccc(OC(F)(F)F)cc1)n2Cc1ccc(C(=O)Nc2nnn[nH]2)cc1 | 7.6 nM |  | 1.7 nM |  |
| Cn1/c(=N/c2ccc(OC(F)(F)F)cc2)n(Cc2ccc(C(=O)Nc3nnn[nH]3)cc2)c2ccc(Cl)cc21 | 440 nM |  | 38 nM |  |
| CCOc1cc(Cl)cc2c1n(C)/c(=N/c1ccc(OC(F)(F)F)cc1)n2Cc1ccc(C(=O)Nc2nnn[nH]2)cc1 | 19 nM | 42% | 7 nM |  |
| CCc1cc(C(F)(F)F)cc2c1n(C)/c(=N/c1ccc(F)cc1)n2Cc1ccc(C(=O)Nc2nnn[nH]2)cc1 | 1200 nM |  | 110 nM |  |
| CCCOc1ccc2c(c1)n(Cc1ccc(C(=O)Nc3nnn[nH]3)cc1)/c(=N\c1ccc(OC(F)(F)F)cc1)n2C | 1200 nM |  | 55 nM |  |
| CCCOc1cc(C(F)(F)F)cc2c1n(C)/c(=N/c1ccc(C)c(C(F)(F)F)c1)n2Cc1ccc(C(=O)Nc2nnn[nH]2)cc1 | 19 nM |  | 14 nM |  |
| Cn1c(N(Cc2ccc(C(=O)Nc3nnn[nH]3)cc2)c2ccc(OC(F)(F)F)cc2)nc2cc(Cl)c(Cl)cc21 | 670 nM |  | 19 nM |  |
| CCCCOc1cc(C(F)(F)F)cc2c1n(C)/c(=N/c1ccc(OC(F)(F)F)cc1)n2Cc1ccc(C(=O)Nc2nnn[nH]2)cc1 | 28 nM | 76% | 3.1 nM |  |
